Measurements reported in ChEMBL document CHEMBL1124622, “Synthesis and antiviral activity of 3'-C-cyano-3'-deoxynucleosides” (J Med Chem, 1989).
Values after ≈ are worked out from the molar mass of the structure shown.

Assays:
[1] = system: Moloney murine sarcoma virus; assay: In vitro effective dose against Moloney murine sarcoma virus induced transformation of C3H embryo fibroblast cells.; assay type: functional; conditions: read-out: ED50 (the source's name)
Summary of the method: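 C3H mouse embryo cells are seeded at 20 000 cells/mL per well and grown 24 h. They are infected with 80 foci-forming units of Moloney MSV for 90 min, then given fresh medium with varying compound concentrations. Transformation is examined microscopically after 6-7 days. ED50 is the dose giving a 50% reduction in transformation.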

[2] = In vitro minimum cytotoxic concentration in C3H embryo fibroblast cells.; assay type: functional; conditions: Mus musculus
Summary of the method: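 Minimal cytotoxic concentration in C3H mouse embryo cells, run in the same 48-well setup as the MSV transformation assay: the concentration producing microscopically visible alteration of cell morphology.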

[3] = Minimum cytotoxic concentration in HeLa cell cultures; assay type: cell-based; conditions: human, HeLa cells
HeLa [4] = assay: Minimum inhibitory concentration against Vesicular stomatitis virus in HeLa cell cultures; assay type: functional; conditions: Homo sapiens
Summary of the method: (§1)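 Confluent HeLa, Vero or primary rabbit kidney cell cultures in microtiter trays are inoculated with 100 CCID50 of virus. After 1 h adsorption, residual virus is removed and cells are incubated with varying compound concentrations. Cytopathogenicity is recorded once it is complete in untreated virus-infected controls. MIC is the concentration inhibiting virus-induced cytopathogenicity.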

HeLa [5] = assay: Minimum inhibitory concentration against polio virus 1 in HeLa cell cultures; assay type: functional; conditions: Homo sapiens; summary of the method: as §1
Homo sapiens = species on record: Homo sapiens; assay: Cytotoxic dose against uninfected human MT-4 cell; assay type: functional; conditions: MT4, read-out: CD50 (the source's name)
Summary of the method: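 Cytotoxicity counterpart of the HIV assay: uninfected human MT-4 lymphocytes exposed to the compounds. CD50 is the dose that reduces viability of these uninfected cells by 50%.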

[6] = system: Human immunodeficiency virus 1; assay: Effective dose against HIV-1 induced cytopathogenicity in human MT-4 cell.; assay type: functional; conditions: Human immunodeficiency virus 1, MT4; read-out: ED50 (the source's name)
Summary of the method: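 HIV (HTLV-III_B) is taken from the culture supernatant of a persistently infected HUT-78 line. Human MT-4 lymphocytes are infected and the assay scores inhibition of virus-induced cytopathogenicity. ED50 is the dose giving 50% protection of MT-4 cells against the viral cytopathic effect.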

[7] = Minimum cytotoxic concentration in primary rabbit kidney cell cultures; assay type: cell-based, Oryctolagus cuniculus; conditions: primary rabbit kidney cells
Coxsackievirus B4 = assay: Minimum inhibitory concentration against Coxsackie virus B4 in Vero cell cultures; assay type: functional; conditions: Enterovirus B; summary of the method: as §1
Semliki Forest virus = assay: Minimum inhibitory concentration against forest virus in Vero cell cultures; assay type: functional; summary of the method: as §1
Sindbis virus = assay: Minimum inhibitory concentration against Sindbis virus in Vero cell cultures; assay type: functional; summary of the method: as §1
Human respirovirus 3 = assay: Minimum inhibitory concentration against parainfluenza 3 virus in Vero cell cultures; assay type: functional; summary of the method: as §1
[8] = system: Mammalian orthoreovirus 1; assay: Minimum inhibitory concentration against reovirus in Vero cell cultures; assay type: functional; summary of the method: as §1
Vaccinia virus = assay: (§2) Minimum inhibitory concentration against Vaccinia virus in primary rabbit kidney cell cultures; assay type: functional; conditions: Orthopoxvirus vaccinia; summary of the method: as §1
[9] = system: Vesicular stomatitis virus; assay: (§3) Minimum inhibitory concentration against Vesicular stomatitis virus in primary rabbit kidney cell cultures; assay type: functional; summary of the method: as §1
HeLa [10] = assay: Minimum inhibitory concentration against Coxsackie virus B4 in HeLa cell cultures; assay type: functional; conditions: Homo sapiens; summary of the method: as §1
[11] = Minimum cytotoxic concentration in Vero cell cultures; assay type: cell-based; conditions: chlorocebus sabaeus, Vero cells
Oryctolagus cuniculus [12] = species on record: Oryctolagus cuniculus; assay: Minimum inhibitory concentration against Herpes simplex virus 1(KOS) in primary rabbit kidney cell cultures; assay type: functional; summary of the method: as §1
Oryctolagus cuniculus [13] = species on record: Oryctolagus cuniculus; assay: Minimum inhibitory concentration against Herpes simplex virus 2 (G) in primary rabbit kidney cell cultures; assay type: functional; summary of the method: as §1
Oryctolagus cuniculus [14] = species on record: Oryctolagus cuniculus; assay: as §2; assay type: functional; summary of the method: as §1
Oryctolagus cuniculus [15] = species on record: Oryctolagus cuniculus; assay: as §3; assay type: functional; summary of the method: as §1
Oryctolagus cuniculus [16] = species on record: Oryctolagus cuniculus; assay: Minimum cytotoxic concentration in primary rabbit kidney cell cultures

## Cc1cn(C2C=C(C#N)C(CO)O2)c(=O)[nH]c1=O (stereo not drawn)
[1]
  EC50: 191 µg/mL (≈ 766 µM)
[2]
  MCC: > 250 µg/mL
[3]
  MCC: 400 µg/mL
HeLa [4]
  MIC: 150 µg/mL (≈ 602 µM)
HeLa [5]
  MIC: > 200 µg/mL
Homo sapiens
  CC50: 24 µM
[6]
  EC50: > 50 µM
[7]
  MCC: 200 µg/mL
Coxsackievirus B4
  MIC: > 100 µg/mL
Semliki Forest virus
  MIC: > 40 µg/mL
Sindbis virus
  MIC: > 100 µg/mL
Human respirovirus 3
  MIC: > 40 µg/mL
[8]
  MIC: > 40 µg/mL
Vaccinia virus
  MIC: > 100 µg/mL
[9]
  MIC: > 100 µg/mL
HeLa [10]
  MIC: > 200 µg/mL
[11]
  MCC: > 100 µg/mL

## N#CC1C(CO)OC(n2ccc(N)nc2=O)C1O (stereo not drawn)
[1]
  EC50: 43 µg/mL (≈ 170 µM)
[2]
  MCC: > 200 µg/mL
[3]
  MCC: 100 µg/mL
HeLa [4]
  MIC: 70 µg/mL (≈ 278 µM)
HeLa [5]
  MIC: > 40 µg/mL
Homo sapiens
  CC50: 22.7 µM
[6]
  EC50: > 10 µM
[7]
  MCC: > 100 µg/mL
Coxsackievirus B4
  MIC: > 100 µg/mL
Semliki Forest virus
  MIC: > 100 µg/mL
Sindbis virus
  MIC: > 100 µg/mL
Human respirovirus 3
  MIC: > 100 µg/mL
[8]
  MIC: > 100 µg/mL
Vaccinia virus
  MIC: 40 µg/mL (≈ 159 µM)
[9]
  MIC: > 100 µg/mL
HeLa [10]
  MIC: > 40 µg/mL
[11]
  MCC: 200 µg/mL

## CC(C)(C)[Si](C)(C)OCC1OC(n2ccc(N)nc2=O)C(O[Si](C)(C)C(C)(C)C)C1C#N (stereo not drawn)
[1]
  EC50: > 1.6 µg/mL
[2]
  MCC: 8 µg/mL
[3]
  MCC: > 4 µg/mL
HeLa [4]
  MIC: > 1 µg/mL
HeLa [5]
  MIC: > 1 µg/mL
Homo sapiens
  CC50: 6.1 µM
[6]
  EC50: > 3.2 µM
[7]
  MCC: > 10 µg/mL
Coxsackievirus B4
  MIC: > 4 µg/mL
Semliki Forest virus
  MIC: > 4 µg/mL
Sindbis virus
  MIC: > 4 µg/mL
Human respirovirus 3
  MIC: > 4 µg/mL
[8]
  MIC: > 4 µg/mL
Vaccinia virus
  MIC: > 4 µg/mL
[9]
  MIC: > 4 µg/mL
HeLa [10]
  MIC: > 1 µg/mL
[11]
  MCC: 10 µg/mL

## Cc1cn(C2CC(C#N)C(CO[Si](C)(C)C(C)(C)C)O2)c(=O)[nH]c1=O (stereo not drawn)
[1]
  EC50: > 16 µg/mL
[2]
  MCC: 80 µg/mL
[3]
  MCC: 100 µg/mL
HeLa [4]
  MIC: > 40 µg/mL
HeLa [5]
  MIC: > 40 µg/mL
Homo sapiens
  CC50: 31 µM
[6]
  EC50: > 16 µM
[7]
  MCC: > 100 µg/mL
Coxsackievirus B4
  MIC: > 100 µg/mL
Semliki Forest virus
  MIC: > 100 µg/mL
Sindbis virus
  MIC: > 100 µg/mL
Human respirovirus 3
  MIC: > 100 µg/mL
[8]
  MIC: 20 µg/mL (≈ 54.7 µM)
Vaccinia virus
  MIC: > 40 µg/mL
[9]
  MIC: > 40 µg/mL
HeLa [10]
  MIC: > 40 µg/mL
[11]
  MCC: > 100 µg/mL

## Cc1cn(C2OC(CO)C(C#N)C2O)c(=O)[nH]c1=O (stereo not drawn)
[1]
  EC50: > 250 µg/mL
[2]
  MCC: > 250 µg/mL
[3]
  MCC: > 400 µg/mL
HeLa [4]
  MIC: > 200 µg/mL
HeLa [5]
  MIC: > 200 µg/mL
Homo sapiens
  CC50: 232 µM
[6]
  EC50: > 250 µM
[7]
  MCC: 400 µg/mL
Coxsackievirus B4
  MIC: > 100 µg/mL
Semliki Forest virus
  MIC: 300 µg/mL (≈ 1120 µM)
Sindbis virus
  MIC: 150 µg/mL (≈ 561 µM)
Human respirovirus 3
  MIC: > 100 µg/mL
[8]
  MIC: > 200 µg/mL
Vaccinia virus
  MIC: 150 µg/mL (≈ 561 µM)
[9]
  MIC: > 200 µg/mL
HeLa [10]
  MIC: > 200 µg/mL
[11]
  MCC: > 200 µg/mL

## CC(=O)Nc1ccn(C2OC(CO[Si](C)(C)C(C)(C)C)C(C#N)C2O[Si](C)(C)C(C)(C)C)c(=O)n1 (stereo not drawn)
[1]
  EC50: 2.2 µg/mL (≈ 4.21 µM)
[2]
  MCC: > 3.2 µg/mL
[3]
  MCC: > 4 µg/mL
HeLa [4]
  MIC: > 1 µg/mL
HeLa [5]
  MIC: > 4 µg/mL
Homo sapiens
  CC50: 4.8 µM
[6]
  EC50: > 3.2 µM
[7]
  MCC: > 4 µg/mL
Coxsackievirus B4
  MIC: > 4 µg/mL
Semliki Forest virus
  MIC: > 4 µg/mL
Sindbis virus
  MIC: > 4 µg/mL
Human respirovirus 3
  MIC: > 4 µg/mL
[8]
  MIC: > 4 µg/mL
Vaccinia virus
  MIC: > 1 µg/mL
[9]
  MIC: > 1 µg/mL
HeLa [10]
  MIC: 2 µg/mL (≈ 3.83 µM)
[11]
  MCC: > 4 µg/mL

## Nc1nccc2c1ncn2[C@@H]1C[C@H](CO)[C@@H](O)[C@H]1O [3-DEAZAARISTEROMYCIN A]
[3]
  MCC: > 400 µg/mL
HeLa [4]
  MIC: 1 µg/mL (≈ 3.78 µM)
HeLa [5]
  MIC: > 400 µg/mL
[7]
  MCC: > 400 µg/mL
Coxsackievirus B4
  MIC: 100 µg/mL (≈ 378 µM)
Semliki Forest virus
  MIC: > 400 µg/mL
Sindbis virus
  MIC: 300 µg/mL (≈ 1140 µM)
Human respirovirus 3
  MIC: 4 µg/mL (≈ 15.1 µM)
[8]
  MIC: 7 µg/mL (≈ 26.5 µM)
Vaccinia virus
  MIC: 2 µg/mL (≈ 7.57 µM)
[9]
  MIC: 0.7 µg/mL (≈ 2.65 µM)
HeLa [10]
  MIC: > 400 µg/mL
[11]
  MCC: 400 µg/mL

## NC(=O)c1ncn([C@@H]2O[C@H](CO)[C@@H](O)[C@H]2O)n1 [RIBAVIRIN]
[3]
  MCC: > 200 µg/mL
HeLa [4]
  MIC: 20 µg/mL (≈ 81.9 µM)
HeLa [5]
  MIC: 70 µg/mL (≈ 287 µM)
Coxsackievirus B4
  MIC: 100 µg/mL (≈ 409 µM)
Semliki Forest virus
  MIC: 300 µg/mL (≈ 1230 µM)
Sindbis virus
  MIC: 70 µg/mL (≈ 287 µM)
Human respirovirus 3
  MIC: 40 µg/mL (≈ 164 µM)
[8]
  MIC: 70 µg/mL (≈ 287 µM)
Oryctolagus cuniculus [12]
  MIC: > 400 µg/mL
Oryctolagus cuniculus [13]
  MIC: > 400 µg/mL
Oryctolagus cuniculus [14]
  MIC: 10 µg/mL (≈ 40.9 µM)
Oryctolagus cuniculus [15]
  MIC: 300 µg/mL (≈ 1230 µM)
HeLa [10]
  MIC: 70 µg/mL (≈ 287 µM)
[11]
  MCC: > 400 µg/mL
Oryctolagus cuniculus [16]
  MCC: > 400 µg/mL

## Nc1ncnc2c1ccn2[C@@H]1O[C@H](CO)[C@@H](O)[C@H]1O [TUBERCIDIN]
[3]
  MCC: > 0.4 µg/mL
HeLa [4]
  MIC: 0.07 µg/mL (≈ 0.263 µM)
HeLa [5]
  MIC: 0.4 µg/mL (≈ 1.5 µM)
Coxsackievirus B4
  MIC: > 0.1 µg/mL
Semliki Forest virus
  MIC: > 0.1 µg/mL
Sindbis virus
  MIC: 0.2 µg/mL (≈ 0.751 µM)
Human respirovirus 3
  MIC: > 0.1 µg/mL
[8]
  MIC: > 0.1 µg/mL
Vaccinia virus
  MIC: 0.1 µg/mL (≈ 0.376 µM)
[9]
  MIC: 0.07 µg/mL (≈ 0.263 µM)
HeLa [10]
  MIC: 0.4 µg/mL (≈ 1.5 µM)
[11]
  MCC: 0.4 µg/mL
Oryctolagus cuniculus [16]
  MCC: > 0.4 µg/mL
